# Hck-Nef inh – inhibitors of human Hck kinase activated by Nef | P08631 | Recombinant Hck-YEEI plus Nef, Z-Lyte FRET kinase assay | 0.68% of 220,000 active | inhibition, % at 20 µM | AID 463187;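 active = Hck-Nef kinase inhibition above about 50%, limit read from the data; inactive = inhibition below that limit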;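 note: 0% = DMSO with Hck plus Nef and 100% = Hck alone without Nef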
# Target sequence (P08631 whole entry, looked up): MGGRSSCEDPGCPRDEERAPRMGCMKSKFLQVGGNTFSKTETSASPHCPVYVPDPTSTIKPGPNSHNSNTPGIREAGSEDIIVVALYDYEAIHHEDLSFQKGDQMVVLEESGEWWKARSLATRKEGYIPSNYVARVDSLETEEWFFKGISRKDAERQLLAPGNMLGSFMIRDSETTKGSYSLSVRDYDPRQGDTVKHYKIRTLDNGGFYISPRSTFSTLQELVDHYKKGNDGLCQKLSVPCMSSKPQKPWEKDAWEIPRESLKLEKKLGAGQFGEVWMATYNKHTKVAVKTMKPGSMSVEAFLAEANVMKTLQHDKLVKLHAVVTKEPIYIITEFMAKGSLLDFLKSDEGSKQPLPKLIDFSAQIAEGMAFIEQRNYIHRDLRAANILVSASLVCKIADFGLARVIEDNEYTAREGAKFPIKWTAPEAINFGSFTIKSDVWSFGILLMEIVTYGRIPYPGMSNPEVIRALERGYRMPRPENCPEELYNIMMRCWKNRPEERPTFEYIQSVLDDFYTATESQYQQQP
# RanGTP-Imp inh – inhibitors of RanGTP-importin-beta interaction, primary screen, biochemical, FRET, CFP-Ran, YFP-importin-beta, homogeneous. cell-free CFP-Ran/YFP-importin-beta FRET ratio. inhibition, % (no concentration beside the values). 1.1% of 300,000 active. AID 2216;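 active = more than half of the replicate wells show a fall in the fluorescence ratio signal beyond about 16%, limit read from the data, passing the limit was not always enough; inconclusive = exactly half of the replicate wells pass the set limit; inactive = fewer than half of replicates pass the limit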;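 note: 0% = DMSO wells and 100% = Ran loaded with GDP instead of GTP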
# Runt-CBFb FRET – Runt domain-CBFb interaction inhibition; Q01196+Q13951; Cerulean-Runt/Venus-CBFb FRET ratio 530/480, 1 h; inhibition, % at 20 µM; 0.46% of 220,000 active;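 active = inhibition over about 50% at 20 µM in the single-dose screen, limit read from the data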;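 note: 0% = DMSO wells and 100% = excess unlabeled CBFb competitor control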
#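 Assay system: Cerulean-tagged RUNX1 Runt domain (FRET donor) fusion protein / Amount: 100 nM each of Venus-CBFb and Cerulean-Runt domain / Medium: Tris buffer pH 7.5 with salts and BSA / Also added: Venus-CBFb 100 nM / Schedule: 1 h complex formation plus 1 h compound treatment, room temperature / Signal: FRET fluorescence / Read-out: loss of energy transfer signal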
# Runt-SMMHC FRET – inhibitors of human RUNX1 Runt domain binding to CBFb-SMMHC; Cerulean-Runt/Venus-CBFb-SMMHC FRET ratio 530/480, 1 h; inhibition, % at 20 µM; 0.74% of 220,000 active;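 active = mean inhibition across duplicate retests at 20 µM reaching about 50%, limit read from the data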;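 note: 0% = DMSO wells and 100% = wells with excess untagged CBFb-SMMHC; inhibitors lower the FRET ratio by blocking Runt binding to CBFb-SMMHC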
# Active calls of the source: *; u = inconclusive; x = not tested or not shown; + = active, no number. Shown are actives, neighbours in structure and some others; about 1.8% of the full set was active somewhere.
SMILES,Hck-Nef inh,RanGTP-Imp inh,Runt-CBFb FRET,Runt-SMMHC FRET
O=C1CCC/C1=C\c1ccccc1,-6,149*,0,0
C=CCn1c(SCC(=O)Nc2cc(C)on2)nc2sc3c(c2c1=O)CCCC3,9,x,-1,-2
Cc1ccc(C(=O)/C=C\NCc2ccccc2)cc1,8,-1,0,-6
Cc1noc(C(=O)Nc2cccc(O)c2)c1Cl,21,6,-1,-1
CCN(CC)C(=O)C(Sc1ccccc1)c1ccccc1 (stereo unspecified),2,1,-1,0
CCCCC1CCC(C(=O)NCc2ccc3c(c2)OCO3)CC1 (stereo unspecified),-2,92*,1,-1
COc1ccc(N2CCN(C(=O)CN(C)S(=O)(=O)c3cc(C)ccc3OC)CC2)cc1,24,-3,0,-3
O=C(O)c1ccc(S(=O)(=O)N2CCCCCC2)cc1,2,2,3,-1
CCN(CC)CCCN1C(=O)C(=O)/C(=C(/O)c2ccc(C)cc2)C1c1ccccn1 (stereo unspecified),1,2,-1,-7
O=C(NNc1cc(N2CCOCC2)nc(N2CCOCC2)n1)c1ccc([N+](=O)[O-])cc1,13,63*,3,3
CCN1CCN(Cc2ccc(NC(=O)c3ccc(C)c(NC(=O)c4nccn4C)c3)cc2C(F)(F)F)CC1,17,3,2,4
CCOC(=O)c1[nH]c(C)c(C(=O)OCC(=O)N2CCc3ccccc32)c1C,-21,0,-2,-5
CCc1ccc(C(=O)NNC(=O)OC)cc1,21,6,69*,1
CC1(C)CC(=O)C=C(Nc2cccc(F)c2)C1,x,28*,x,x
CCCCOc1ccc(/C=N/NC(=O)c2nnn(-c3nonc3N)c2CN2CCCCCC2)cc1,x,28*,x,x
c1ccn2cc(-c3ccc4c(c3)OCO4)cc2c1,26,-2,59*,92*
Cc1cc(NC(=O)NC2CC(=O)N(c3ccc4c(c3)OCCO4)C2)no1 (stereo unspecified),14,8,0,1
N#Cc1c(NC(=O)/C=C/C(=O)O)sc2c1CCN(Cc1ccccc1)C2,x,141*,x,x
CC(=O)Nc1sc2c(c1C#N)CCN(Cc1ccccc1)C2,x,75*,x,x
CCc1nn(-c2ccccc2)c(=S)c2ccccc12,25,0,1,1
CNC(=O)c1cc(C(=O)c2ccccc2Br)c[nH]1,x,4,x,x
CCCNc1cc(=S)nc(N)[nH]1,-29,36*,36,22
CCN(CC)c1ccc(-c2nn3c(-c4cccnc4)nnc3s2)cc1,32,11,21,80*
O=C(c1ccco1)[C@@H]1[C@@H]2C(=O)N(c3ccccc3)C(=O)[C@@H]2C2c3ccccc3C=CN21 (stereo partly specified),0,28*,-23,-58
Cc1ccc(-c2c(C#N)c(N)n3c(nc4ccccc43)c2C#N)cc1,26,-1,58*,118*
SMILES,Hck-Nef inh,RanGTP-Imp inh,Runt-CBFb FRET,Runt-SMMHC FRET
Cc1ccc(S(=O)(=O)c2cc3c(=O)n4cccc(C)c4nc3n(Cc3ccco3)c2=N)cc1C,x,x,48,65*
C=CCn1c(=N)c(S(=O)(=O)c2ccc(C)c(C)c2)cc2c(=O)n3ccccc3nc21,x,160*,x,x
O=C(NCc1ccccc1)c1cc2ccc(O)cc2oc1=O,x,186*,x,x
COc1ccc(CCNC(=O)c2nnn(CC(=O)Nc3ccc(C)cc3C)c2N)cc1OC,x,4,x,x
Cc1cccn2c(=O)c(/C=C(\C#N)C(=O)NC3CCS(=O)(=O)C3)c(N3CCC(C(N)=O)CC3)nc12 (stereo unspecified),6,u,134*,63*
COC(=O)[C@@H]1C[C@@H]2CC[C@@H](O)C[C@@H]2N1Cc1ccc(N2CCN(C)CC2)cc1,23,1,1,0
CCCCNC(=O)CN1C(=O)c2cccc(N)c2C1=O,-9,-3,20,93*
CCCn1c(=N)c(S(=O)(=O)c2ccc(F)cc2)cc2c(=O)n3ccccc3nc21,x,176*,x,x
O=C(NC1=NCCS1)c1ccccc1,x,3,x,x
COc1ccccc1N(C(=O)c1csnn1)C(C(=O)NC1CCCC1)c1ccccc1 (stereo unspecified),x,4,x,x
CCOC(=O)C1CCCN(C(=O)Cn2cnc3c2c(=O)n(C)c(=O)n3C)C1 (stereo unspecified),-10,-5,0,3
Cc1ccc2nc3c(cc(C(N)=S)c(=N)n3CCCOC(C)C)c(=O)n2c1,13,188*,11,41
COc1ccc(-c2oc3cccnc3c2C#CC2(O)CCCCC2)cc1,x,23*,x,x
CC(C)(C)NCCOc1ccc2ccccc2c1,3,32*,2,-4
COc1ccc(NC(=O)c2ccc(NC(=O)COC(=O)c3cnc(C)cn3)cc2)cc1,x,8,x,x

# Screens deposited in PubChem BioAssay by several laboratories.
